Converted amounts (≈) assume the structure as drawn. Non-standard residues stand in square brackets, D forms with d. Residues, ends and D or L forms follow the SMILES beside them. *: point of attachment. Decanoyl = CCCCCCCCCC(=O)*; Heptanoyl = CCCCCCC(=O)*; Dab = NCC[C@H](N)C(=O)O; Cbz = O=C(OCc1ccccc1)*; Hexanoyl = CCCCCC(=O)*; Bz = O=C(c1ccccc1)*
Assays:
[1] = system: Escherichia coli; assay: Antibacterial activity against Escherichia coli ATCC 25922 after 18 to 20 hrs by broth microdilution method; type: functional
Method in brief: (§1)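 Broth microdilution in tryptic soy broth: 2-fold dilutions mixed 1:1 with ~1.5 × 10^5 CFU/mL inoculum, final 0.5–32 μg/mL; 37 °C, 18–20 h. MIC taken as lowest concentration giving no visible growth. At least three independent experiments, one replicate each.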

[2] = system: Pseudomonas aeruginosa; assay: Antibacterial activity against Pseudomonas aeruginosa ATCC 27853 after 18 to 20 hrs by broth microdilution method; type: functional; method in brief: as §1
[3] = system: Acinetobacter baumannii; assay: Potentiation of rifampicin-mediated antibacterial activity against Acinetobacter baumannii ATCC 19606 assessed as rifampicin MIC at 2 ug/ml by checkerboard method (reference value: 16 ug/ml); type: functional; conditions: ATCC 19606 = CIP 70.34 = JCM 6841
[4] = system: Klebsiella pneumoniae; assay: Potentiation of rifampicin-mediated antibacterial activity against Klebsiella pneumoniae ATCC 13883 assessed as decrease in rifampicin MIC at 2 ug/ml by checkerboard method relative to control; type: functional
[5] = system: Enterococcus faecium; assay: Antibacterial activity against Enterococcus faecium ATCC 19434 after 18 to 20 hrs by broth microdilution method; type: functional; method in brief: as §1
[6] = system: Staphylococcus aureus; assay: Antibacterial activity against Staphylococcus aureus ATCC 29213 after 18 to 20 hrs by broth microdilution method; type: functional; method in brief: as §1
[7] = system: Acinetobacter baumannii; assay: Potentiation of rifampicin-mediated antibacterial activity against Acinetobacter baumannii ATCC 19606 assessed as decrease in rifampicin MIC at 4 ug/ml by checkerboard method relative to control; type: functional, ATCC 19606 = CIP 70.34 = JCM 6841
[8] = system: Klebsiella pneumoniae; assay: Antibacterial activity against Klebsiella pneumoniae ATCC 13883 after 18 to 20 hrs by broth microdilution method; type: functional
[9] = system: Klebsiella pneumoniae; assay: Potentiation of rifampicin-mediated antibacterial activity against Klebsiella pneumoniae ATCC 13883 assessed as rifampicin MIC at 2 ug/ml by checkerboard method (reference value: 16 ug/ml); type: functional
[10] = system: Acinetobacter baumannii; assay: Antibacterial activity against Acinetobacter baumannii ATCC 19606 after 18 to 20 hrs by broth microdilution method; type: functional; conditions: ATCC 19606 = CIP 70.34 = JCM 6841
[11] = system: Staphylococcus aureus; assay: Antibacterial activity against methicillin-resistant Staphylococcus aureus ATCC 43300 after 18 to 20 hrs by broth microdilution method; type: functional
Method in brief: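 Broth microdilution in tryptic soy broth: 2-fold dilutions mixed 1:1 with ~1.5 × 10^5 CFU/mL bacterial suspension in TSB, final 0.5–32 μg/mL, 37 °C for 18–20 h. MIC = lowest concentration with no visible growth. At least three independent experiments, one replicate each.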

Structure (SMILES) | MIC [1] | MIC [2] | MIC [3] | fold change (FC) [4] | MIC [5] | MIC [6] | fold change (FC) [7] | MIC [8] | MIC [9] | MIC [10] | MIC [11]
CCCCCCCC(=O)N[C@H](CCCN)C(=O)N[C@H](C(=O)N[C@@H](CCCN)C(=O)N[C@@H](Cc1ccccc1)C(=O)N[C@@H](CC(C)C)C(=O)N[C@@H](CCCN)C(=O)N[C@H](C(=O)N[C@@H](CC(C)C)C(=O)N[C@@H](CO)C(N)=O)C(C)C)[C@@H](C)CC | 32 µg/mL (≈ 27.6 µM) | 16 µg/mL (≈ 13.8 µM) | 0.0625 µg/mL | 1024 - 2048 | > 32 µg/mL | > 32 µg/mL | 512 - 1024 | > 32 µg/mL | 0.0313 to 0.0625 µg/mL | 32 µg/mL (≈ 27.6 µM) | 32 µg/mL (≈ 27.6 µM)
CCCCCC(=O)N[C@@H](CCN)C(=O)N[C@H](C(=O)N[C@@H](CCN)C(=O)N[C@H](Cc1ccccc1)C(=O)N[C@@H](CC(C)C)C(=O)N[C@@H](CCN)C(=O)N[C@@H](C(=O)N[C@@H](CC(C)C)C(=O)N[C@@H](CO)C(N)=O)C(C)C)[C@@H](C)CC (Hexanoyl-[Dab]I[Dab][dF]L[Dab][dV]LS-NH2) | 8 to 16 µg/mL (≈ 7.35 to 14.7 µM) | 8 to 16 µg/mL (≈ 7.35 to 14.7 µM) | 0.0078 to 0.0156 µg/mL | 8192 | > 32 µg/mL | > 32 µg/mL | 4096 - 8192 | ≥ 32 µg/mL | 0.0039 µg/mL | > 32 µg/mL | > 32 µg/mL
CC[C@H](C)[C@H](NC(=O)[C@H](CCN)NC(=O)OCc1ccccc1)C(=O)N[C@@H](CCN)C(=O)N[C@H](Cc1ccccc1)C(=O)N[C@@H](CC(C)C)C(=O)N[C@@H](CCN)C(=O)N[C@@H](C(=O)N[C@@H](CC(C)C)C(=O)N[C@@H](CO)C(N)=O)C(C)C (Cbz-[Dab]I[Dab][dF]L[Dab][dV]LS-NH2) | 8 to 16 µg/mL (≈ 7.11 to 14.2 µM) | 16 µg/mL (≈ 14.2 µM) | 0.0019 to 0.0039 µg/mL | 4096 - 8192 | > 32 µg/mL | > 32 µg/mL | >=8192 | > 32 µg/mL | 0.0039 µg/mL | 16 µg/mL (≈ 14.2 µM) | > 32 µg/mL
CCCCCCCCCC(=O)N[C@@H](CCN)C(=O)N[C@H](C(=O)N[C@H](C(=O)N[C@H](CC(C)C)C(=O)N[C@@H](CC(C)C)C(=O)N[C@@H](CCN)C(=O)N[C@@H](C(=O)N[C@@H](CC(C)C)C(=O)N[C@@H](CO)C(N)=O)C(C)C)[C@@H](C)O)[C@@H](C)CC (Decanoyl-[Dab]IT[dL]L[Dab][dV]LS-NH2) | > 32 µg/mL | > 32 µg/mL | > 0.125 µg/mL | <8 | ≥ 32 µg/mL | > 32 µg/mL | <128 | > 32 µg/mL | > 0.125 µg/mL | > 32 µg/mL | > 32 µg/mL
CCCCCCC(=O)N[C@@H](CCN)C(=O)N[C@H](C(=O)N[C@@H](CCN)C(=O)N[C@H](Cc1ccccc1)C(=O)N[C@@H](CC(C)C)C(=O)N[C@@H](CCN)C(=O)N[C@@H](C(=O)N[C@@H](CC(C)C)C(=O)N[C@@H](CO)C(N)=O)C(C)C)[C@@H](C)CC (Heptanoyl-[Dab]I[Dab][dF]L[Dab][dV]LS-NH2) | 4 µg/mL (≈ 3.63 µM) | 4 µg/mL (≈ 3.63 µM) | 0.0078 µg/mL | >=8192 | > 32 µg/mL | > 32 µg/mL | 4096 | 32 µg/mL (≈ 29 µM) | 0.0039 µg/mL | > 32 µg/mL | > 32 µg/mL
CC[C@H](C)[C@H](NC(=O)[C@H](CCN)NC(=O)c1ccccc1)C(=O)N[C@@H](CCN)C(=O)N[C@H](Cc1ccccc1)C(=O)N[C@@H](CC(C)C)C(=O)N[C@@H](CCN)C(=O)N[C@@H](C(=O)N[C@@H](CC(C)C)C(=O)N[C@@H](CO)C(N)=O)C(C)C (Bz-[Dab]I[Dab][dF]L[Dab][dV]LS-NH2) | 16 to 32 µg/mL (≈ 14.6 to 29.2 µM) | 8 to 32 µg/mL (≈ 7.31 to 29.2 µM) | 0.0312 µg/mL | 4096 - 8192 | > 32 µg/mL | > 32 µg/mL | 2048 - 4096 | > 32 µg/mL | 0.0078 µg/mL | > 32 µg/mL | > 32 µg/mL
